Calls of active or inactive are those of the source. The calls are words filed in the database; no cut-off is given here.
Tests used:
MCF7 [1] = assay: Induction of apoptosis in human MCF7 cells assessed as chromosome fragmentation at 30 uM by fluorescent microscopy; assay type: functional, cell-based; settings: TDE = time-dependent effect
[2] = biological target: T1, Peroxisome proliferator-activated receptor gamma (Homo sapiens) (UniProt P37231); assay: Activation of GAL4 fused human PPARgamma ligand binding domain transfected in african green monkey CV1 cells at 10 uM by CAT reporter assay; assay type: cell-based; settings: CV-1
T1 sequence (whole entry): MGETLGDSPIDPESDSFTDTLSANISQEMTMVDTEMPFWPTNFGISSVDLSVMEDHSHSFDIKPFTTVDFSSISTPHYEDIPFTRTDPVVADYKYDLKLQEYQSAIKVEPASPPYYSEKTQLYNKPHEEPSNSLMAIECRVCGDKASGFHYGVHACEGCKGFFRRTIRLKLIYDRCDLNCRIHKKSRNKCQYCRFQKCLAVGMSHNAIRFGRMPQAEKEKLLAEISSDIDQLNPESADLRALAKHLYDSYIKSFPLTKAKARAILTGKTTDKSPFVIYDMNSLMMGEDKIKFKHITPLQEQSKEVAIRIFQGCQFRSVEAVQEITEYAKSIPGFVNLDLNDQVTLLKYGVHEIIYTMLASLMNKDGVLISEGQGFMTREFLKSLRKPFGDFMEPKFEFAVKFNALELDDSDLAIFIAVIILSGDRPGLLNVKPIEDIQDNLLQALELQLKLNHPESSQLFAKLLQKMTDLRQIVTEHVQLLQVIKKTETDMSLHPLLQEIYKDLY

[3] = biological target: T1, Peroxisome proliferator-activated receptor gamma (Homo sapiens); assay: Activation of PPARgamma transfected in human MDA-MB-231 cells at 100 to 300 uM after 48 hrs by luciferase reporter gene assay; assay type: cell-based
How it was run: (§1)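 MCF-7 or MDA-MB-231 cells grown in DMEM/F12 with 10% FCS at 37 °C, 5% CO2. Electroporated with pPPRE-aP2-tk-luc reporter (50 µg/mL) plus rat PPARγ construct pCMV-rPPARγ (10 µg/mL). Seeded 20,000 cells/well and left 20 h. Compound added in serum-free medium for 24 or 48 h. Cells lysed and luciferase read. Runs done in triplicate or quadruplicate.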

[4] = biological target: T1, Peroxisome proliferator-activated receptor gamma (Homo sapiens); assay: Activation of PPARgamma transfected in human MCF7 cells at 100 to 300 uM after 48 hrs by luciferase reporter gene assay; assay type: cell-based; how it was run: as §1
[5] = biological target: T1, Peroxisome proliferator-activated receptor gamma (Homo sapiens); assay: Activation of PPARgamma transfected in human MCF7 cells at 10 uM by luciferase reporter gene assay; assay type: cell-based; how it was run: as §1
[6] = biological target: T2, Peroxisome proliferator-activated receptor gamma (Homo sapiens, UniProt P37231); assay: Activation of PPARgamma transfected in human MCF7 cells by luciferase reporter gene assay; assay type: cell-based
T2 sequence (P37231 whole entry): T1 sequence (whole entry)

NCI-H1299 = assay: Activation of p21 promoter in human H1299 cells by reporter assay; assay type: functional, cell-based
MCF7 [7] = assay: Antiproliferative activity against human MCF7 cells at 10 uM after 48 hrs by neutral red method; assay type: functional
How it was run: (§2)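 MCF-7 cells plated as for the reporter assay (20,000/well, 20 h), then exposed 48 h to compound added in serum-free DMEM/F12. Viability read by neutral red uptake as absorbance at 540 nm, corrected at 630 nm. Triplicate, mean ± SD.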

MCF7 [8] = assay: Antiproliferative activity against human MCF7 cells at 30 uM after 8 hrs by neutral red method; assay type: functional
How it was run: (§3)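 Short exposure: MCF-7 cells treated at 3, 10 or 30 µM for 1, 2, 4 or 8 h. Then washed twice with serum-free medium and grown 96 h in medium with 10% FCS, compound-free. Neutral red absorbance at 540 nm, corrected at 630 nm. Triplicate.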

MCF7 [9] = assay: Induction of apoptosis in human MCF7 cells assessed as chromosome fragmentation at 10 uM after 16 hrs by fluorescent microscopy; assay type: functional, cell-based
How it was run: (§4)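 MCF-7 cells seeded at 80,000/well on coverslips and grown 16 h. Compound added (10 µM final) in an equal volume of serum-free medium; 30 nM taxol as control. After 4, 8 or 16 h, cells fixed in MeOH, washed in PBS and mounted in DAPI. Fragmented nuclei scored by fluorescence at 400×.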

MCF7 [10] = assay: Antiproliferative activity against human MCF7 cells by neutral red method; assay type: functional, cell-based; how it was run: as §2
T47D [11] = assay: Induction of apoptosis in human T47D cells assessed as chromosome fragmentation at 10 uM after 16 hrs by fluorescent microscopy
MCF7 [12] = assay: Induction of apoptosis in human MCF7 cells assessed as chromosome fragmentation at 10 uM after 8 hrs by fluorescent microscopy; assay type: functional, cell-based; how it was run: as §4
MCF7 [13] = assay: Antiproliferative activity against human MCF7 cells at 10 uM up to 8 hrs by neutral red method; assay type: functional, cell-based; how it was run: as §3
T47D [14] = assay: Induction of apoptosis in human T47D cells assessed as chromosome fragmentation at 10 uM after 8 hrs by fluorescent microscopy
[15] = Inhibition of HDAC by cell-free enzyme assay
[16] = biological target: T1, Peroxisome proliferator-activated receptor gamma (Homo sapiens); assay: Activation of PPARgamma transfected in human MCF7 cells at 10 uM after 48 hrs by luciferase reporter gene assay; assay type: cell-based; how it was run: as §1

Structure (SMILES): CC(=O)O[C@H]1C(=O)[C@@]2(C)[C@H]([C@H](OC(=O)c3ccccc3)[C@]3(O)C[C@H](OC(=O)[C@H](O)[C@@H](NC(=O)c4ccccc4)c4ccccc4)C(C)=C1C3(C)C)[C@]1(OC(C)=O)CO[C@@H]1C[C@@H]2O
- Activity (MCF7 [1]): tde

Structure (SMILES): CC1(COc2ccc(CC3SC(=O)NC3=O)cc2)CCCCC1 (configuration not stated)
- Activity [2]: Active

Structure (SMILES): COc1ccc2c(c1)c(CC(=O)O)c(C)n2C(=O)c1ccc(Cl)cc1
- Activity [3]: inactive
- Activity [4]: inactive

Structure (SMILES): O=C(NCCSSCCNC(=O)/C(Cc1ccc(O)c(Br)c1)=N/O)/C(Cc1ccc(O)c(Br)c1)=N/O [PSAMMAPLIN A]
- Activity [5]: Active
- EC50 [6]: 5.7 µM
- AC50 (NCI-H1299): 7.5 µM
- Activity (MCF7 [7]): 62%
- Activity (MCF7 [8]): 36%
- Activity (MCF7 [9]): Active
- IC50 (MCF7 [10]): 5 µM
- Activity (T47D [11]): Active
- Activity (MCF7 [12]): Active
- Activity (MCF7 [13]): inactive
- Activity (T47D [14]): Active
- IC50 [15]: 0.0042 µM
- Activity [16]: Active
